SENP8 block-1: inhibitors of human SENP8 protease | Q96LD8 | purified SENP8, Z-RLRGG-aminoluciferin cleavage, luminescence | inhibition, % at 10 µM | 330,000 compounds, 1.2% hits | AID 2540; in the data active = inhibition above about 50%
SENP8 block-2: SENP8 (human) protease inhibition; 360,000 compounds, 0.64% hits; recombinant SENP8, Nedd8 substrate fluorescence; inhibition, % at 20 µM; Q96LD8; in the data active = inhibition mostly above about 40%, no sharp cut-off; inactive = mostly below about 27%
SENP1 FRET inh: SENP1 (human) catalytic domain inhibition; Q9P0U3; recombinant SENP1 catalytic domain, CyPet-SUMO1-YPet FRET cleavage; inhibition, % at 10 µM; 360,000 compounds, 0.21% hits; AID 624204;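 active = inhibition at least 30% at 10 µM, raw YFP signal under a set limit, fluorescence ratio 0.5 to 1.5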;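 note: 0% = enzyme with DMSO and 100% = no enzyme wells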
Target sequence (Q9P0U3 419-644 limits assumed): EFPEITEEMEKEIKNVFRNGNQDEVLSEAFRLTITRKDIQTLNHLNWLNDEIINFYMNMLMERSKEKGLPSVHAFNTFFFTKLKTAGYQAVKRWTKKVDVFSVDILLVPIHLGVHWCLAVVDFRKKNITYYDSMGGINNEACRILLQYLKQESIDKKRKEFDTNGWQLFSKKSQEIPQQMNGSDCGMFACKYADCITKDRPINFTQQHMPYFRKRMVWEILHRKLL
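Controls: no-enzyme wells low, DMSO-plus-enzyme wells high control. Test system: human recombinant His6-tagged SENP1 catalytic domain enzyme. Reagent: SFCypet-SUMO1-SFYpet FRET protein substrate, 25 nM final. Doses: one dose per compound, 10 µM, 0.5% DMSO. Detection: FRET, CFP and YFP emission. Timing: 50 min reaction at room temperature.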
SENP6 block: SENP6 protease inhibition | Q9GZR1 | Recombinant SENP6 catalytic domain, aminoluciferin luminescence | inhibition, % at 10 µM | 330,000 compounds, 1.8% hits | AID 2599;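 active = inhibition above about 50% at the single tested dose, limit read from the data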;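 note: plate controls were DMSO wells with enzyme for no effect and DMSO wells lacking enzyme for full effect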
SENP7 inh: SENP7 protease inhibition; inhibition, % at 5 µM; recombinant SENP7, Z-RLRGG-aminoluciferin luminescence, 40 min; 330,000 compounds, 1.5% hits; Q9BQF6;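 active = inhibition above about 50% at the single test dose, limit read from the data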;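 note: plate controls were DMSO with enzyme for no effect and no enzyme buffer wells for full effect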
Target sequence (Q9BQF6 706-1050 limits assumed): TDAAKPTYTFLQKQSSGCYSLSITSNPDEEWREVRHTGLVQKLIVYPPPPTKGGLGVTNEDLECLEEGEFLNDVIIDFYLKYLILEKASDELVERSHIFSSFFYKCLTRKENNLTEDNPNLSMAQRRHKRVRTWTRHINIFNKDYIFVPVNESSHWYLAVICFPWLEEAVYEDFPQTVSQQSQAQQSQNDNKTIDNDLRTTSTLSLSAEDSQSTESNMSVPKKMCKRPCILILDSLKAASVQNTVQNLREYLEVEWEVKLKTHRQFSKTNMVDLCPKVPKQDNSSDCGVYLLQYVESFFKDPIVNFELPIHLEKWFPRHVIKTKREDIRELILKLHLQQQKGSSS
SENP8 inh conf: confirmation of human SENP8 protease inhibitors; shares compounds with SENP8 block-2; 1,400 compounds, 15% hits; inhibition, % at 25 µM; purified SENP8, Nedd8-AMC/pro-Nedd8 cleavage fluorescence, 30 min; AID 624319; in the data active = inhibition mostly above about 39%, no sharp cut-off; inactive = mostly below about 34%
SENP1 conf: SENP1 (human) inhibition, single concentration confirmation; shares compounds with SENP1 FRET inh; recombinant SENP1, CyPet-SUMO1-YPet FRET cleavage; inhibition, % at 10 µM; 520 compounds, 34% hits; in the data active = inhibition mostly above about 35%, no sharp cut-off; inactive = mostly below about 32%;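 note: 0% = enzyme with DMSO and 100% = no enzyme control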
SENP1 kinetic: SENP1 (human) inhibition, kinetic confirmation | shares compounds with SENP1 FRET inh | recombinant SENP1, CyPet-SUMO1-YPet FRET kinetic cleavage | inhibition, % at 10 µM | 520 compounds, 26% hits; in the data active = inhibition mostly above about 32%, no sharp cut-off; inactive = mostly below about 29%;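 note: 0% = DMSO with enzyme and 100% = no enzyme substrate only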
Active calls of the source: *. Compounds with a hit are over-represented: about 2.5% of the library has one in this group of screens.

Results for CCCNC(=O)c1c(N)n(Cc2ccco2)c2nc3ccccc3nc12 ?
SENP8 block-1: 14.5; SENP6 block: 20.7; SENP7 inh: 14.9

What do the screens show for `O=[N+]([O-])c1ccccc1Cl`?
SENP8 block-1: -12.8; SENP8 block-2: 3.5; SENP1 FRET inh: -1.2; SENP6 block: -25.5; SENP7 inh: -7.9

What do the screens show for `CCOC(=O)c1c(N)n(CCCOC(=O)c2ccco2)c2nc3ccccc3nc12`?
SENP8 block-1: 21.4; SENP8 block-2: -477.6; SENP1 FRET inh: -113.8; SENP6 block: 15.1; SENP7 inh: 19.8

How did CCNCCNc1ccc([N+](=O)[O-])c2cccnc12 do in these assays?
SENP8 block-1: 5.3; SENP8 block-2: 63.1*; SENP1 FRET inh: -9.0; SENP6 block: 7.9; SENP7 inh: 9.1; SENP8 inh conf: 18.9

Results for Cc1ccc(OC(=O)N(C)C[C@H]2OCc3cnnn3CCCC(=O)N([C@H](C)CO)C[C@@H]2C)cc1 ?
SENP8 block-2: 5.6; SENP1 FRET inh: 1.0

Results for c1ccc(CCN2CCCCC2)nc1 ?
SENP8 block-2: 7.7; SENP1 FRET inh: -2.0

How did C[C@]12CCC3[C@@H](CCC4=CC(=O)CC[C@@]43C=O)C1CCC2=O (some centres undefined) do in these assays?
SENP8 block-1: 2.5; SENP8 block-2: -0.8; SENP1 FRET inh: -2.4; SENP6 block: -1.4; SENP7 inh: -3.0

What do the screens show for `CN1C(=O)C(=Cc2ccc(N3CCOCC3)o2)C(=O)N(C)C1=S`?
SENP8 block-1: 3.1; SENP8 block-2: 37.9; SENP1 FRET inh: 66.4*; SENP6 block: 7.6; SENP7 inh: 8.2; SENP1 conf: 3.9; SENP1 kinetic: 2.6

What do the screens show for `CCN1C(=O)C(=Cc2ccc(N3CCOCC3)o2)C(=O)N(CC)C1=S`?
SENP8 block-1: 5.4; SENP8 block-2: 22.1; SENP1 FRET inh: 49.0*; SENP6 block: 9.6; SENP7 inh: -3.4; SENP1 conf: 18.9; SENP1 kinetic: 9.8

What do the screens show for `CC1=NN=C(c2ccc(N)cc2)c2cc3c(cc2C1)OCO3`?
SENP8 block-1: -7.1; SENP8 block-2: -131.5; SENP1 FRET inh: 42.7*; SENP6 block: -19.8; SENP7 inh: 1.4; SENP1 conf: 5.5; SENP1 kinetic: -3.5

Results for C/C=C1/C[C@@H](C)[C@](O)(CO)C(=O)OCC2=CCN3CC[C@@H](OC1=O)[C@@H]23 ?
SENP8 block-1: 10.0; SENP8 block-2: 19.5; SENP1 FRET inh: 1.2; SENP6 block: -2.3; SENP7 inh: 3.8

How did COc1cc(C2c3cc4c(cc3CC3COC(=O)C32)OCO4)cc(OC)c1OC (centres undefined) do in these assays?
SENP8 block-1: -0.7; SENP8 block-2: 8.2; SENP1 FRET inh: -1.8; SENP6 block: 12.4; SENP7 inh: 7.6

How did Cc1nonc1OCCNCCNc1ccc([N+](=O)[O-])c2cccnc12 do in these assays?
SENP8 block-1: 3.4; SENP8 block-2: 43.3*; SENP1 FRET inh: -36.3; SENP6 block: 1.4; SENP7 inh: -0.3; SENP8 inh conf: 19.6

What do the screens show for `CC12CN3CC(C)(CN(C1)C31CCOCC1)C2=O`?
SENP8 block-1: -1.6; SENP8 block-2: 40.7*; SENP1 FRET inh: 0.6; SENP6 block: 5.0; SENP7 inh: -7.5; SENP8 inh conf: 4.8

Results for COc1ccc(P2(=O)Nc3ccccc3N2)cc1 ?
SENP8 block-1: 9.4; SENP8 block-2: -23.1; SENP1 FRET inh: 37.6*; SENP6 block: 23.9; SENP7 inh: 5.2; SENP1 conf: 94.4*; SENP1 kinetic: 60.4*

Results for COC(C)(C)CCCC(C)C/C=C/C(C)=C/C(=O)OC(C)C (centres undefined) ?
SENP8 block-1: -12.8; SENP8 block-2: 2.8; SENP1 FRET inh: -1.4; SENP6 block: -4.4; SENP7 inh: -11.4

What do the screens show for `O=[N+]([O-])c1ccc(N2CCCC2)c2ncccc12`?
SENP8 block-1: 10.3; SENP8 block-2: 81.3*; SENP1 FRET inh: -32.5; SENP6 block: 33.8; SENP7 inh: -3.0; SENP8 inh conf: 26.6

Results for O=C1NC(=O)C(Sc2ccccc2[N+](=O)[O-])C(=O)N1 ?
SENP8 block-1: 4.0; SENP8 block-2: 39.5; SENP1 FRET inh: 31.5*; SENP6 block: 8.7; SENP7 inh: 3.9; SENP1 conf: 13.5; SENP1 kinetic: 15.7

How did CC1([N+](=O)[O-])COP(=O)(Nc2cccc(Br)c2)OC1 (centres undefined) do in these assays?
SENP8 block-2: 8.1; SENP1 FRET inh: 2.9

Results for O=C1C2CCCC1C(N1CCCCC1)CC2 (centres undefined) ?
SENP8 block-1: -1.6; SENP8 block-2: 2.8; SENP1 FRET inh: 2.2; SENP6 block: 0.1; SENP7 inh: 1.7

What do the screens show for `Cc1nn(Cc2ccccc2)c(C)c1C(=O)OCC(=O)Nc1ccccc1SCC#N`?
SENP8 block-1: -1.4; SENP8 block-2: 3.7; SENP1 FRET inh: 48.0*; SENP6 block: 0.5; SENP7 inh: 8.3; SENP1 conf: 4.8; SENP1 kinetic: 3.6
